This is an account of results in article PMC10646973 (Biochemistry, 2023).

The test system of experiment [1] is protein arginine and protein lysine methyltransferases (PRMTs and PKMTs) in HT-29 colorectal cells. As to the kind of experiment: Protein methylation marks. Type of experiment: cell-based. The note with it: HT-29 cells, 6 days, positive control. In a few lines: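 HT-29 colorectal cells were exposed to the test compound for 6 days. Soluble protein was then extracted and immunoblotted for symmetric dimethylarginine, asymmetric dimethylarginine and trimethyl-lysine marks. The SDMA positive control was a PRMT5-specific inhibitor, and the ADMA positive control was a type I PRMT (PRMT1/4) inhibitor.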

Experiment [2] has as its system PNMT. The note with it: read-out: apparent IC50; cited from earlier work.

Molecules are shown by their SMILES.

Take `CC(=O)N1CCC(Nc2cc(C(=O)NC[C@H](O)CN3CCc4ccccc4C3)ncn2)CC1` [GSK3326595, reference compound]: in experiment [1], the “SDMA (Western blot)” value was “no band corresponding to SDMA”.

On to `NC(=O)c1cccc(C#CCN(CC[C@H](N)C(=O)O)C[C@H]2O[C@@H](n3cnc4c(N)ncnc43)[C@H](O)[C@@H]2O)c1` [LL320], for which, in experiment [2], the IC50 (as a rule, the point on the concentration scale where inhibition reaches its midpoint) was greater than 100 µM.

With `CC(C)Oc1ccc(-c2c[nH]cc2CN(C)CCN)cc1` [MS023, reference compound], in experiment [1], the “ADMA (Western blot)” value is reported as “no evidence of ADMA”.
